From ChEMBL document CHEMBL3091314, “Synthesis, cytotoxic evaluation and molecular docking study of 2-alkylthio-4-(2,3,4-trimethoxyphenyl)-5-aryl-thiazoles as tubulin polymerization inhibitors” (Bioorg Med Chem, 2013)
Calls of active or inactive are those of the source. The rule behind the calls is not given here.

Experiments:
[1] = tested on: MCF7; assay: Cytotoxicity against human MCF7 cells after 48 hrs by MTT assay; type: functional, cell-based; settings: MCF7, 48 h
In short: (§1)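 Cells grown in RPMI-1640 with 10% heat-inactivated FBS, penicillin and streptomycin, seeded at 8000–10,000 viable cells/well and left 48 h to attach. Exposed to 0.001–100 µM compound (DMSO final <0.1%) for 24 or 48 h depending on cell line. MTT (5 mg/ml in PBS) added for 4 h at 37 °C, formazan dissolved in DMSO, absorbance read at 550 nm against 690 nm. Triplicates; IC50 by nonlinear regression, mean ± SD.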

[2] = tested on: HT-29; assay: Cytotoxicity against human HT-29 cells after 48 hrs by MTT assay; type: functional, cell-based; settings: HT-29, 48 h; in short: as §1
[3] = tested on: AGS; assay: Cytotoxicity against human AGS cells after 48 hrs by MTT assay; type: functional, cell-based; in short: as §1
[4] = tested on: NIH3T3; assay: Cytotoxicity against mouse NIH/3T3 cells after 48 hrs by MTT assay; type: cell-based; settings: NIH3T3, 48 h; in short: as §1
[5] = organism: Ovis aries; assay: Inhibition of sheep brain tubulin polymerization at 10 uM after 15 mins
In short: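 Purified tubulin (12 µM) preincubated 15 min with compound at 10 µM final in PEM buffer (100 mM PIPES pH 6.9, 1 mM MgSO4, 1 mM EGTA), then cooled to 0 °C. GTP added to 1 mM final; assembly started by warming from 0 to 37 °C and followed by absorbance at 350 nm. Duplicate experiments; CA-4 as positive control.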

[6] = tested on: NIH3T3; assay: Cell cycle arrest in mouse NIH/3T3 cells assessed as accumulation at G2/M phase at 50 uM after 24 hrs using propidium iodide staining by flow cytometric analysis (reference value: 35.70%); type: cell-based; settings: nih3t3, 24 h
In short: (§2)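 NIH-3T3 cells treated with 25 or 50 µM for 24 h. Collected by centrifugation, fixed in 75% ethanol at 4 °C for 0.5 h, then resuspended in PBS with 0.1% Triton X-100, 10 µg/mL propidium iodide and 100 µg/mL RNase A at 37 °C for 0.5 h. DNA content read on a FACSCalibur flow cytometer. CA-4 (0.05 µM) served as positive control.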

[7] = tested on: NIH3T3; assay: Cell cycle arrest in mouse NIH/3T3 cells assessed as accumulation at S phase at 50 uM after 24 hrs using propidium iodide staining by flow cytometric analysis (reference value: 24.39%); type: cell-based; settings: nih3t3, 24 h; in short: as §2
[8] = tested on: NIH3T3; assay: Cell cycle arrest in mouse NIH/3T3 cells assessed as accumulation at G0/G1 phase at 50 uM after 24 hrs using propidium iodide staining by flow cytometric analysis (reference value: 39.91%); type: cell-based; settings: nih3t3, 24 h; in short: as §2
[9] = tested on: NIH3T3; assay: Cell cycle arrest in mouse NIH/3T3 cells assessed as accumulation at S phase at 25 uM after 24 hrs using propidium iodide staining by flow cytometric analysis (reference value: 24.39%); type: cell-based; settings: nih3t3, 24 h; in short: as §2
[10] = tested on: NIH3T3; assay: Cell cycle arrest in mouse NIH/3T3 cells assessed as accumulation at G2/M phase at 25 uM after 24 hrs using propidium iodide staining by flow cytometric analysis (reference value: 35.70%); type: cell-based; settings: nih3t3, 24 h; in short: as §2
[11] = tested on: NIH3T3; assay: Cell cycle arrest in mouse NIH/3T3 cells assessed as accumulation at G0/G1 phase at 25 uM after 24 hrs using propidium iodide staining by flow cytometric analysis (reference value: 39.91%); type: cell-based; settings: nih3t3, 24 h; in short: as §2

SMILES | IC50 [1] | IC50 [2] | IC50 [3] | IC50 [4] | tubulin polymerization inhibition (active/inactive) [5] | Activity [6] | Activity [7] | Activity [8] | Activity [9] | Activity [10] | Activity [11]
COc1ccc(-c2nc(SCc3ccccc3)sc2-c2ccccc2)c(OC)c1OC | 27.3 µM | 46 µM | 38.5 µM | 56.5 µM |  |  |  |  |  |  | 
COc1ccc(-c2nc(SC)sc2-c2ccccc2)c(OC)c1OC |  | 77.9 µM | 27.2 µM | 22.1 µM |  |  |  |  |  |  | 
COc1ccc(/C=C\c2cc(OC)c(OC)c(OC)c2)cc1O [COMBRETASTATIN A4] | 0.67 µM | 1.58 µM | 0.064 µM | 0.097 µM | Active |  |  |  |  |  | 
COc1ccc(-c2nc(SC)sc2-c2ccc(F)cc2)c(OC)c1OC |  | 80.3 µM | 97.8 µM | 42.1 µM |  |  |  |  |  |  | 
COc1ccc(-c2nc(SC)sc2-c2ccc(Cl)cc2)c(OC)c1OC |  | > 100 µM | > 100 µM | 95.7 µM |  |  |  |  |  |  | 
COc1ccc(-c2nc(SCc3ccccc3)sc2-c2ccc(F)cc2)c(OC)c1OC | 18.5 µM | 18.5 µM | 18.1 µM | 41.5 µM | Active |  |  |  |  |  | 
COc1ccc(-c2nc(SC)sc2-c2ccc([N+](=O)[O-])cc2)c(OC)c1OC |  | 45.3 µM | > 100 µM | > 100 µM |  |  |  |  |  |  | 
COc1ccc(-c2nc(SCc3ccccc3)sc2-c2ccc([N+](=O)[O-])cc2)c(OC)c1OC | 11 µM | 33.8 µM | 13.8 µM | 16.3 µM | Active |  |  |  |  |  | 
COc1ccc(-c2nc(SCc3ccccc3)sc2-c2ccc(Cl)cc2)c(OC)c1OC | 12.6 µM | 8.9 µM | 15.8 µM | 20.5 µM | Active | 57.41% | 26.67% | 15.92% | 28.12% | 37.64% | 34.24%
